Laboratory results reported in ChEMBL document CHEMBL3414433, “Discovery and profiling of a selective and efficacious Syk inhibitor” (J Med Chem, 2015).

Tests used:
[1] = target: STE20-like serine/threonine-protein kinase (Homo sapiens, UniProt Q9H2G2); assay: Competitive binding affinity to human SLK
[2] = Drug uptake in blood of Lewis rat collagen-induced arthritis model at 10 mg/kg, po qd administered on day 15 post immunization measured at 8 hrs on day 18; assay type: ADME, organism-based; design: dose 10 mg/kg, route oral; details: read-out: Drug uptake
Procedure, shortened: (§1)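 Collagen-arthritic Lewis rats given 3, 10 or 30 mg/kg p.o. once daily from day 15; blood levels measured on day 18 (third day of treatment) at 4, 8 and 24 h after dosing.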

Rattus norvegicus [3] = assay: In vivo inhibition of Syk in Lewis rat assessed as reduction in FcgR-induced SLP76 phosphorylation in peripheral blood monocytes at 22 mg/kg, po measured after 24 hrs relative to vehicle-treated control; assay type: functional
Procedure, shortened: (§2)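 Single oral dose of 22 mg/kg to Lewis rats; blood sampled at 2, 4 and 24 h after dosing for compound level and ex vivo FcγR-induced phospho-SLP76 in peripheral blood monocytes.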

[4] = Drug uptake in blood of Lewis rat collagen-induced arthritis model at 3 mg/kg, po qd administered on day 15 post immunization measured at 8 hrs on day 18; assay type: ADME, organism-based; design: dose 3 mg/kg, route oral; details: read-out: Drug uptake; procedure, shortened: as §1
Rattus norvegicus [5] = assay: Dose normalized Cmax in Sprague-Dawley rat at 1 mg/kg, iv and 3 mg/kg, po administered as cassette dosing; assay type: ADME, organism-based; details: in vivo
Procedure, shortened: (§3)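 Rat PK: i.v. 1 mg/kg in NMP/PEG200 (3:7); p.o. 3 mg/kg in CMC/water/Tween (0.5:99:0.5). Exposure values dose normalized.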

Canis familiaris [6] = organism: Canis familiaris; assay: Hepatotoxicity in dog assessed as portal inflammation measured for 4 weeks by GLP study; assay type: toxicity, organism-based, Canis lupus familiaris; details: in vivo, 672 h
Canis familiaris [7] = organism: Canis familiaris; assay: Hepatotoxicity in dog assessed as single necrosis of hepatocytes measured for 4 weeks by GLP study; assay type: toxicity, organism-based, Canis lupus familiaris, Hepatocyte; details: 672 h
[8] = Drug uptake in Lewis rat blood at 22 mg/kg, po measured after 24 hrs; assay type: ADME, organism-based; design: dose 22 mg/kg, route oral; details: read-out: Drug uptake; procedure, shortened: as §2
[9] = Volume of distribution at steady state in Beagle dog at 0.1 mg/kg, iv and 0.3 mg/kg, po; assay type: ADME, organism-based, Canis lupus familiaris; details: in vivo, read-out: Vdss
Procedure, shortened: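 Beagle dogs dosed one-in-one. The i.v. dose was 0.1 mg/kg in NMP/PEG200 (3:7), and the p.o. dose was 0.3 mg/kg in MC/water (0.5:99.5). Blood levels were followed after each route.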

Rattus norvegicus [10] = organism: Rattus norvegicus; assay: Hepatotoxicity in rat assessed as single necrosis of hepatocytes measured for 4 weeks by GLP study; assay type: toxicity, organism-based, Hepatocyte; details: 672 h
[11] = target: Tyrosine-protein kinase JAK2 (Homo sapiens, UniProt O60674); assay: Competitive binding affinity to human JAK2
[12] = target: Proto-oncogene tyrosine-protein kinase ROS (Homo sapiens, UniProt P08922); assay: Competitive binding affinity to human ROS1
[13] = Clearance in Sprague-Dawley rat at 1 mg/kg, iv and 3 mg/kg, po administered as cassette dosing; assay type: ADME, organism-based; details: in vivo; procedure, shortened: as §3
[14] = Drug uptake in blood of Lewis rat collagen-induced arthritis model at 30 mg/kg, po qd administered on day 15 post immunization measured at 4 hrs on day 18; assay type: ADME, organism-based; design: dose 30 mg/kg, route oral; details: read-out: Drug uptake; procedure, shortened: as §1
[15] = target: Serine/threonine-protein kinase PAK 4 (Homo sapiens, UniProt O96013); assay: Competitive binding affinity to human PAK4
Rattus norvegicus [16] = assay: In vivo inhibition of Syk in Lewis rat assessed as reduction in FcgR-induced SLP76 phosphorylation in peripheral blood monocytes at 22 mg/kg, po measured after 4 hrs relative to vehicle-treated control; assay type: functional; procedure, shortened: as §2
[17] = Cytotoxicity against C57BL/6 mouse bone marrow cells assessed as growth inhibition preincubated for 4 days followed by [3H]-thymidine addition measured after 5 hrs by betaplate counting analysis; assay type: cell-based, Bone marrow cell; details: Mus musculus, C57BL/6, Bone marrow cell
Rattus norvegicus [18] = organism: Rattus norvegicus; assay: Hepatotoxicity in rat assessed as bile plugs measured for 4 weeks by GLP study; assay type: toxicity, organism-based; details: in vivo, 672 h
[19] = Drug uptake in blood of Lewis rat collagen-induced arthritis model at 10 mg/kg, po qd administered on day 15 post immunization measured at 24 hrs on day 18; assay type: ADME, organism-based; design: dose 10 mg/kg, route oral; details: read-out: Drug uptake; procedure, shortened: as §1
[20] = target: T1, Tyrosine-protein kinase ZAP-70 (Homo sapiens, UniProt P43403); assay: Inhibition of ZAP70 in anti-CD3 stimulated human Jurkat T cells assessed as SLP76 phosphorylation at Y128 preincubated for 30 mins followed by anti-CD3 stimulation measured after 2 mins by FACS analysis; assay type: cell-based
T1 sequence (P43403 whole entry): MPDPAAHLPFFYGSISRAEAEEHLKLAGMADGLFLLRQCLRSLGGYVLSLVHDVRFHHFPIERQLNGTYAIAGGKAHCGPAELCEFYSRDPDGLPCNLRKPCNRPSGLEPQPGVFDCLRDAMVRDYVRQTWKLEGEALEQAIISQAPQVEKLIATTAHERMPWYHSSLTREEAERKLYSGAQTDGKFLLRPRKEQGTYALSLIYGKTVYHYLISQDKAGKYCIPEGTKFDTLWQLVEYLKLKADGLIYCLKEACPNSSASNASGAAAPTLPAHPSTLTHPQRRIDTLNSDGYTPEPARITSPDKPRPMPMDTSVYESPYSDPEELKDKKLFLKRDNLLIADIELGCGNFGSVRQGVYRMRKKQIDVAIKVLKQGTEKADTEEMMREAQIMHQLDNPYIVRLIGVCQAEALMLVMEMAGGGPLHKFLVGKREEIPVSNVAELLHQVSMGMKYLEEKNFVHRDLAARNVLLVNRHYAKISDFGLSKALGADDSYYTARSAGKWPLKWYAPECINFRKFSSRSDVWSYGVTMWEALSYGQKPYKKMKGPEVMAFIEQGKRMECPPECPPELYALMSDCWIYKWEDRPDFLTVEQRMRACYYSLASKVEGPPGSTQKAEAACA
Procedure, shortened: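 Jurkat T cells washed in RPMI/0.1% FCS, preincubated with compound 30 min at 37 °C, stimulated with anti-TCR OKT3 (30 μg/mL final) 2 min at 37 °C, fixed in 2% PFA, permeabilized in 90% methanol, stained anti-SLP76 pY128 80 min at RT; flow cytometry. IC50 from factor F = MFI × percent positive cells.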

[21] = Oral bioavailability in Sprague-Dawley rat at 3 mg/kg administered as cassette dosing; assay type: ADME, organism-based; details: in vivo
Procedure, shortened: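 Rats were dosed i.v. at 1 mg/kg in NMP/PEG200 (3:7) and p.o. at 3 mg/kg in CMC/water/Tween (0.5:99:0.5). PK parameters were derived from blood concentration–time curves for both routes.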

[22] = target: Mitotic checkpoint serine/threonine-protein kinase BUB1 (Homo sapiens, UniProt O43683); assay: Competitive binding affinity to human BUB1
[23] = target: Tyrosine-protein kinase SYK (Homo sapiens, UniProt P43405)
[24] = target: Serine/threonine-protein kinase PAK 6 (Homo sapiens, UniProt Q9NQU5); assay: Competitive binding affinity to human PAK6
[25] = Clearance in Beagle dog at 0.1 mg/kg, iv and 0.3 mg/kg, po; assay type: ADME, organism-based, Canis lupus familiaris; details: in vivo
Procedure, shortened: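 One-in-one dosing in Beagle dogs: i.v. 0.1 mg/kg in NMP/PEG200 (3:7); p.o. 0.3 mg/kg in MC/water (0.5:99.5). Exposure values dose normalized.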

hERG (KCNH2) = hERG (KCNH2) (Homo sapiens, UniProt Q12809); assay: Inhibition of human ERG at 10 uM by manual patch clamp assay relative to control

Chain of STE20-like serine/threonine-protein kinase (Q9H2G2 whole entry): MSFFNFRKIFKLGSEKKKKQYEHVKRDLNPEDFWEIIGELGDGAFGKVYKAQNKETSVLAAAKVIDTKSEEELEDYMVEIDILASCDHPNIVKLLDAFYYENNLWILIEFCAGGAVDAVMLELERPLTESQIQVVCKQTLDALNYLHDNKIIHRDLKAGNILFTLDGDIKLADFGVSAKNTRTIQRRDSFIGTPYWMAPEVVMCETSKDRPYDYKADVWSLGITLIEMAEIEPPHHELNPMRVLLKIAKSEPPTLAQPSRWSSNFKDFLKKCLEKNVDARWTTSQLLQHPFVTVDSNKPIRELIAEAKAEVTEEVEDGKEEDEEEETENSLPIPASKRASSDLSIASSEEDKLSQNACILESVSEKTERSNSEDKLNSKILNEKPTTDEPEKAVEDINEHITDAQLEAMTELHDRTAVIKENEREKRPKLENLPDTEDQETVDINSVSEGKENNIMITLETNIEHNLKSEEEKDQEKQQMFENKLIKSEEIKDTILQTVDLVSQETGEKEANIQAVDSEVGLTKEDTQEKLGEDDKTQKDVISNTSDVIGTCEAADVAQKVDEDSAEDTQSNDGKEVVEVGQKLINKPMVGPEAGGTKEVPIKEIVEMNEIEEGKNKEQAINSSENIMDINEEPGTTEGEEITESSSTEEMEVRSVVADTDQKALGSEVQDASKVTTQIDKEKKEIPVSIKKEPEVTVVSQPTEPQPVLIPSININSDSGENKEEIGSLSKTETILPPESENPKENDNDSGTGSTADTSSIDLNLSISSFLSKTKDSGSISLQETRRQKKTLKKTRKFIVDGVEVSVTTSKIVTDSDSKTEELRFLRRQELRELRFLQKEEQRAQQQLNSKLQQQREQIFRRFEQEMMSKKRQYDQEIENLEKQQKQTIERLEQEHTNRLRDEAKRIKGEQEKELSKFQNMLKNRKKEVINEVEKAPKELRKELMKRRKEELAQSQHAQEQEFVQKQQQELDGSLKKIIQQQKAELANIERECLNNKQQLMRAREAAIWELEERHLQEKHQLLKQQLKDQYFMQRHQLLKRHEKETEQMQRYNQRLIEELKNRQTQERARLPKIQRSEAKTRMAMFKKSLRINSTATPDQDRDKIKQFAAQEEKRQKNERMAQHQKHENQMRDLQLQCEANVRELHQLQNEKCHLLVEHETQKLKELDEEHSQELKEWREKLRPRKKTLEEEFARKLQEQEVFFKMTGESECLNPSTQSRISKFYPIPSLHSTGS
Chain of Serine/threonine-protein kinase PAK 6 (Q9NQU5 whole entry): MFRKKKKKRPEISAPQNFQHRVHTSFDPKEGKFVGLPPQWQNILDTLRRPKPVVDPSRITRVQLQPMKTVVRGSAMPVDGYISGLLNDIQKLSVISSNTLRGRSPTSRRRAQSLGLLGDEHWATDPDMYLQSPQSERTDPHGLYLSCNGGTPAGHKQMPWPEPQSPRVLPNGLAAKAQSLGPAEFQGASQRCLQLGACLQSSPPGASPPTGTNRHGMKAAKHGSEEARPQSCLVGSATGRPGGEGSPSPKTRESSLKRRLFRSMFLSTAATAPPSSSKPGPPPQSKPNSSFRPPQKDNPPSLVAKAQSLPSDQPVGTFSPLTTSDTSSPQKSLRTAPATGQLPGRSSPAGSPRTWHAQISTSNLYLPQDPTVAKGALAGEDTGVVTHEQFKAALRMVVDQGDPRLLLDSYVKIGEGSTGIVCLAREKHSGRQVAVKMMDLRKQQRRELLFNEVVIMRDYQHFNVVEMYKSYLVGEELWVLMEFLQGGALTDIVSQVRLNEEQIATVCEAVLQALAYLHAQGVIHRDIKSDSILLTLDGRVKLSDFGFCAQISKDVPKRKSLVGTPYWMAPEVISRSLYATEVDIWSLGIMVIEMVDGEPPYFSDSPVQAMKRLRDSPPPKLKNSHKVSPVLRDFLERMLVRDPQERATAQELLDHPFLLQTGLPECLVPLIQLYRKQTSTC
Chain of Proto-oncogene tyrosine-protein kinase ROS (P08922 whole entry): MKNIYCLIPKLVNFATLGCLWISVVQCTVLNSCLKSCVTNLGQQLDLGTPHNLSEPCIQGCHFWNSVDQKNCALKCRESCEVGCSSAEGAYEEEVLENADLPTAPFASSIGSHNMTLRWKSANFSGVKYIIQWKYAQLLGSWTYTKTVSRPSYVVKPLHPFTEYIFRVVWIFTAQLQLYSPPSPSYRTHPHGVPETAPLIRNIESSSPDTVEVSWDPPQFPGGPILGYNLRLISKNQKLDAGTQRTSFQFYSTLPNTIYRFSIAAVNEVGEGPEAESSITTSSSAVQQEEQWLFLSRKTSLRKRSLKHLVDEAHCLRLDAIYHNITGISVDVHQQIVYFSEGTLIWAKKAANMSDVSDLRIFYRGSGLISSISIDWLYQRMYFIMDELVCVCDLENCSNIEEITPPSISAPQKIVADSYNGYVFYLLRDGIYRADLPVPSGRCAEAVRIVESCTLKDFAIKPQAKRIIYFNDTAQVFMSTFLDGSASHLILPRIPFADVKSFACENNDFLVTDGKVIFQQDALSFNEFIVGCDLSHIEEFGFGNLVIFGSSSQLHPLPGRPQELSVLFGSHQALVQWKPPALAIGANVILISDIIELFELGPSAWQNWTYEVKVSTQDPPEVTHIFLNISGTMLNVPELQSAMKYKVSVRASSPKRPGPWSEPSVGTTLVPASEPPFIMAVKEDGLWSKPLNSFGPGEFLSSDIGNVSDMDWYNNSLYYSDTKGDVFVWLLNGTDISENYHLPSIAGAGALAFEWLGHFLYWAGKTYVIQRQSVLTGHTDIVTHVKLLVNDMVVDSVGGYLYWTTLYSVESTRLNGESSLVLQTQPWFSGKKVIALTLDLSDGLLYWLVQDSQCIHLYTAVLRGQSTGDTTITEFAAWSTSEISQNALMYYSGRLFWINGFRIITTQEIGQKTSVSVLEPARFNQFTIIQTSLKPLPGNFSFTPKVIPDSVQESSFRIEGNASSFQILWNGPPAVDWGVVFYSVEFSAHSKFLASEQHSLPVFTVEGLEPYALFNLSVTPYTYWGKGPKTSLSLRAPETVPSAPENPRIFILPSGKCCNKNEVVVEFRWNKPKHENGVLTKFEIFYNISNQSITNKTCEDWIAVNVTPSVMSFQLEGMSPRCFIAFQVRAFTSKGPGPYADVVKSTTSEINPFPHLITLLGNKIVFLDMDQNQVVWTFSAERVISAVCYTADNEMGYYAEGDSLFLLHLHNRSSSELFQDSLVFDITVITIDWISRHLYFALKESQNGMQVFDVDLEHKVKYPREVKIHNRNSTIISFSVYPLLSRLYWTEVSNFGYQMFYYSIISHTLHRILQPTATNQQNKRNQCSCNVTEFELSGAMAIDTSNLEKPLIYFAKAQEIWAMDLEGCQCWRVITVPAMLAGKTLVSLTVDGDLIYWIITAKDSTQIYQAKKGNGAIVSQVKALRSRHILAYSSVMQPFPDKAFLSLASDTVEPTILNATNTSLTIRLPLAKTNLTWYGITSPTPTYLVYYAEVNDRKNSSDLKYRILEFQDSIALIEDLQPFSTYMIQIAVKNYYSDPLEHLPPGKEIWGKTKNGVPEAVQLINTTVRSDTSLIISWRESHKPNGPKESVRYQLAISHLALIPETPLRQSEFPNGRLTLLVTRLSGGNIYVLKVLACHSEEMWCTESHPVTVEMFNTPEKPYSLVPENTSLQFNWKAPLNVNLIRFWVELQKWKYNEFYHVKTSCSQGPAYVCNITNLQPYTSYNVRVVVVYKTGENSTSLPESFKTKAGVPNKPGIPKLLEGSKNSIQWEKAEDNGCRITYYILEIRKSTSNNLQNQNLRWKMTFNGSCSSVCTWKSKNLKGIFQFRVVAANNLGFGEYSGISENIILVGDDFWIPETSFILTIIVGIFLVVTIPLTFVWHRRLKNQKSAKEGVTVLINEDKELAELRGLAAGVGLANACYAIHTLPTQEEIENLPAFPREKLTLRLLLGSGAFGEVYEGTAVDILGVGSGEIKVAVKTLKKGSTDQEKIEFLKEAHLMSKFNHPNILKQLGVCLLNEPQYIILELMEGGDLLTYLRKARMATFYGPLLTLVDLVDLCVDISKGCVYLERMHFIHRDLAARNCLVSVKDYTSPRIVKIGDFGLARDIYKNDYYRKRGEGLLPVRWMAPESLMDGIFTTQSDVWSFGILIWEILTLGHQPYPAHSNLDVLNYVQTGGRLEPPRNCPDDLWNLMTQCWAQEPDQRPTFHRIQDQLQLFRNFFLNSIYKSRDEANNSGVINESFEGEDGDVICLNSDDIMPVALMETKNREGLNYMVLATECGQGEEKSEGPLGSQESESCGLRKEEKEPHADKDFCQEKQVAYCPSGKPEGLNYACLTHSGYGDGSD
Chain of Serine/threonine-protein kinase PAK 4 (O96013 whole entry): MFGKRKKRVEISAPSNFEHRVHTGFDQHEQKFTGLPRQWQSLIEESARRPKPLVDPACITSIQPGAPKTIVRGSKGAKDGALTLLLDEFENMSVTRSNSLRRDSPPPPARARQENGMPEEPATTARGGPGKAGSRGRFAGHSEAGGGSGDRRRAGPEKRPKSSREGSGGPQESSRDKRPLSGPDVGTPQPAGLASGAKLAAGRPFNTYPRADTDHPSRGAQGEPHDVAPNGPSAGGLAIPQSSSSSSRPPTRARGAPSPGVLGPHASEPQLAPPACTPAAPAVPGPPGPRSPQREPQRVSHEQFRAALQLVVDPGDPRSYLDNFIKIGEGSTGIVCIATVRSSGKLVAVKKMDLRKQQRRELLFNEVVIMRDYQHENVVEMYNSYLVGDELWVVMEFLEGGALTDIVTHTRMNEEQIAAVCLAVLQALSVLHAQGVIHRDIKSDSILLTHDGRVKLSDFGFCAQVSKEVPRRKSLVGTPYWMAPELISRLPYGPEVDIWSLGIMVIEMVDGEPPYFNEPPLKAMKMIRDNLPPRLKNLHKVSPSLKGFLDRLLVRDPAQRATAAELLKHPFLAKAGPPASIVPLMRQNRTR

- Kd [1]: 380 nM
- concentration at 8 h [2]: 349 nM
- concentration at 8 h [4]: 65 nM
- Cmax/dose (Rattus norvegicus [5]): 80 nM
- concentration at 24 h [8]: 300 nM
- Vd [9]: 6.8 L/kg
- Kd [11]: 53 nM
- Kd [12]: 120 nM
- clearance [13]: 31 mL/min/kg
- concentration at 4 h [14]: 2890 nM
- Kd [15]: 17 nM
- concentration at 24 h [19]: 156 nM
- IC50 [20]: 2530 nM
- bioavailability [21]: 60%
- Kd [22]: 240 nM
- IC50 [23]: 35 nM
- Kd [24]: 110 nM
- clearance [25]: 11 mL/min/kg
SMILES: NC(=O)c1nnc(N[C@@H]2CCCC[C@@H]2N)nc1Nc1cccc2cc[nH]c12
- inhibition in vivo at 22 mg/kg (Rattus norvegicus [3]): 45%
- Activity (Canis familiaris [6]): Toxic
- Activity (Canis familiaris [7]): Toxic
- Activity (Rattus norvegicus [10]): Toxic
- inhibition in vivo at 22 mg/kg (Rattus norvegicus [16]): 85%
- IC50 [17]: 9020 nM
- Activity (Rattus norvegicus [18]): Toxic
- inhibition at 10 µM (hERG (KCNH2)): 0%
